Assay outcomes from PubChem BioAssay.
SIAE inh: human SIAE inhibition, primary screen. 370,000 tested, 0.69% active. inhibition, % at 9.66 µM. SIAE FP-Rh probe binding, fluorescence polarization. AID 1053197;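 active = inhibition above a cutoff: mean of compounds within the control limits plus 3 SD of those, cut at about 17% in these data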;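 note: 0% = plate median of compound wells and 100% = probe without SIAE protein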
PRMT1 FP inh: blocks human protein arginine methyltransferase 1; Q99873; recombinant PRMT1, activity-based probe fluorescence polarization; inhibition, % at 2.79 µM; 370,000 tested, 1.3% active; AID 652257;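 active = inhibition above about 21% made by adding two undisclosed values, limit read from the data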
GASC-1 inh: inhibitors of human GASC-1 (JMJD2C) demethylase; inhibition, % at 2.35 µM; 330,000 tested, 0.069% active; Q9H3R0; GST-JMJD2C(1-420) H3K9me3 demethylation, DELFIA europium;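 active = more than half of a compound's replicate wells show inhibition beyond 50%, single wells judged on their own value; inconclusive = some, but no more than half, of replicates pass 50% inhibition; inactive = no replicate passes 50% inhibition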;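 note: signal counts dimethyl H3K9 product captured on neutravidin plate; 0% = median of DMSO wells and 100% = 0.3 times that DMSO median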
ABHD4 inh: inhibitors of mouse ABHD4. Q8VD66. purified mABHD4, FP-Rh probe fluorescence polarization. inhibition, % at 8.92 µM. 370,000 tested, 0.54% active;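 active = inhibition exceeding the mean over every tested compound plus 3 SD, cut at about 30% in these data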;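 note: 0% = plate median of compound wells and 100% = S159A mutant with DMSO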
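Assay system: Wild-type mouse ABHD4 protein | Medium: HEPES pH 7.0 buffer, 150 mM NaCl, 0.01% Pluronic F-127 | Incubation: Enzyme–compound pre-incubation 45 min, then probe 60 min, both 25 °C | Technique: Fluorescence polarization with parallel and perpendicular emission, 525/598 nm | Evaluation: % inhibition of FP-Rh probe binding versus controls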
HTRA1 inhibitor: blocks human HTRA1 serine peptidase. Q92743. recombinant HTRA1, FP-rhodamine activity-based probe, fluorescence polarization. inhibition, % at 5.96 µM. 340,000 tested, 0.5% active. AID 504803; in the data active = inhibition above about 36%;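 note: 0% = enzyme with DMSO and 100% = wells lacking enzyme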
Target sequence (Q92743 whole entry, looked up): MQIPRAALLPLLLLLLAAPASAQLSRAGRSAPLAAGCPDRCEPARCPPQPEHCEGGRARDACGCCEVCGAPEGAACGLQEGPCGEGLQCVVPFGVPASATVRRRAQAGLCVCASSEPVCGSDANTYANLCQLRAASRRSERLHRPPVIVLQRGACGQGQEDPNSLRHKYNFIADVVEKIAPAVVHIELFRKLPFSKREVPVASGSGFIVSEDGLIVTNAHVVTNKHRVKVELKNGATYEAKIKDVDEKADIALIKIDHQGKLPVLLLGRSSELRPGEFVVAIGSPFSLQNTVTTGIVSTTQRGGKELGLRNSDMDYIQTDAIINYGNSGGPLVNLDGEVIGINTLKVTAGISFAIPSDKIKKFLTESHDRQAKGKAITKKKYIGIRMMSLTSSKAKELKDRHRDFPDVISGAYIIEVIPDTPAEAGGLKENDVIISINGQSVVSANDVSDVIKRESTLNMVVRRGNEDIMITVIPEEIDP
HTRA1 inh conf: confirmation of human HTRA1 inhibitors. inhibition, % at 5.96 µM. shares compounds with HTRA1 inhibitor. 1,600 tested, 66% active. recombinant HTRA1, FP-rhodamine activity-based probe, fluorescence polarization;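 active = mean inhibition over three repeats above a set limit taken from the earlier primary screen, cut at about 37% in these data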;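 note: 0% = HTRA1 with DMSO and 100% = wells lacking HTRA1; inhibitors block probe binding so polarization drops and inhibition rises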
PRMT1 confirm: PRMT1 (human) inhibition, FP confirmation | shares compounds with PRMT1 FP inh | recombinant His-PRMT1, activity-based probe fluorescence polarization | inhibition, % at 2.79 µM | 3,300 tested, 42% active;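 active = mean inhibition across replicates above the hit cutoff derived for the earlier primary screen, cut at about 22% in these data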
ABHD4 confirm: confirmation of mouse ABHD4 inhibitors. purified mABHD4, FP-Rh probe fluorescence polarization. shares compounds with ABHD4 inh. 1,800 tested, 55% active. inhibition, % at 8.92 µM;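 active = mean inhibition across replicates above the hit cutoff set in the primary screen, cut at about 30% in these data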;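 note: 0% = wild-type ABHD4 with DMSO and 100% = catalytically dead S159A mutant with DMSO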
SIAE inh conf: human SIAE inhibition, confirmation. shares compounds with SIAE inh. SIAE FP-Rh activity-based probe, fluorescence polarization. inhibition, % at 9.66 µM. 2,300 tested, 13% active;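 active = mean inhibition of the replicates above the hit cutoff set in the primary screen, cut at about 17% in these data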;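 note: 0% = SIAE with DMSO and probe and 100% = probe without SIAE; inhibitors lower polarization as more probe stays unbound to SIAE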
Starred values were filed as active, the others as inactive; ? = inconclusive; . = no result given; + = active, no number. A selection: hits, their analogues and other compounds. The true share with any hit is near 2.4%.

SMILES	SIAE inh	PRMT1 FP inh	GASC-1 inh	ABHD4 inh	HTRA1 inhibitor	HTRA1 inh conf	ABHD4 confirm	SIAE inh conf	others
CCCCn1nnnc1C(c1cc2ccccc2o1)N(C)CCc1ccccc1 (stereo not drawn)	-2	1	.	-7	.	.	.	.
Oc1ccc(-c2csc(Nc3cccc4ccccc34)n2)cc1O	26*	7	-8	21	71*	71*	.	-3
Cc1cc(SCNC(=O)c2ccccc2)nc(C(C)C)n1	-3	11	-2	0	2	.	.	.
CN(Cc1ccccn1)C(=O)c1cc(COc2ccc(F)c(F)c2)on1	6	1	.	-9	-2	.	.	.
Oc1ccc(/C=N/Nc2ccnc3cc(Cl)ccc23)c(O)c1O	41*	15	13	38*	66*	65*	56*	33*
CCOc1ccc(-n2c(SCC(=O)Nc3cccc4ccccc34)nnc2-c2ccncc2)cc1	3	5	.	0	.	.	.	.
O=C(c1cccs1)N1CC[C@H]2[C@H](CCCN2Cc2cc(F)cc(F)c2)C1	3	2	.	-6	.	.	.	.
NS(=O)(=O)c1ccc(N/N=C/c2ccc(O)c(O)c2O)c([N+](=O)[O-])c1	37*	46*	.	60*	78*	67*	62*	11	PRMT1 confirm=79*
CCn1c(CSc2nnc(-c3ccncc3)n2C)nc2cc(C(=O)O)ccc21	28*	1	1	23	66*	56*	.	39*
O=C(CN1CCCC1c1cccs1)Nc1cc(S(=O)(=O)N2CCCCC2)ccc1Cl (stereo not drawn)	-2	2	.	4	0	.	.	.
COC(=O)Cc1nnn2c1[C@H](C)[C@H](c1cccc(OC)c1OC)OCC2	1	1	.	-4	.	.	.	.
Cc1ccc2cc(C3C(C#N)=C(N)Oc4c3ccc3cccnc43)c(=O)[nH]c2c1 (stereo not drawn)	.	.	14	.	79*	58*	.	.
C(=N\Nc1nc2ccccc2[nH]1)/c1c[nH]c2ccccc12	21*	1	-5	14	38*	21	.	33*
CC(=O)c1c2c3c(cccc3n(C)c1=O)C(=O)c1ccccc1-2	.	.	-4	.	.	.	.	.
Cc1cc(C)c(S(=O)(=O)NCc2ccc3c(c2)cc(C)n3C)c(C)c1	39*	14	12	55*	60*	-6	-10	6
COc1ccc(NS(=O)(=O)c2ccc3c(c2)[C@H]2C=CC[C@H]2[C@@H](c2ccc(C(=O)O)cc2)N3)cc1	29*	38*	-19	44*	57*	53*	61*	20*	PRMT1 confirm=21*
CN(Cc1ccccc1)C(=O)OCc1cn(Cc2cc(F)ccc2F)nn1	-3	1	.	-1	.	.	.	.
C/C(=N/NC(=O)CSc1nnc(-c2ccccc2)n1-c1ccc(Cl)cc1)c1cccc(O)c1	-4	3	.	-2	.	.	.	.
Cc1ccc(C(=O)CSc2cc(C)nc(SCC(=O)c3ccccc3)n2)cc1	-6	1	3	-3	-34	.	.	.
COc1ccc(/C(C)=N/Nc2cccc(C(=O)O)c2)cc1OC	3	2	5	9	-4	.	.	.
O=C(CC1Nc2cccc3cccc(c23)NC1=O)Nc1ccc(F)cc1 (stereo not drawn)	24*	7	-23	29	61*	6	.	8
Cc1ccccc1CC(=O)N1CCC(CCC(=O)NC2CC2)CC1	-6	3	.	3	4	.	.	.
Nc1ccc(Nc2nc3ccccc3[nH]2)cc1	57*	6	1	31*	58*	66*	59*	58*
CCOC(=O)N1CCC(NC(=O)C2CCN(C(=O)N3CC(C)Oc4ccc(C)cc43)CC2)CC1 (stereo not drawn)	-8	-2	16	-5	1	.	.	.
Cc1c(N=C2C=C(Br)C(=O)C(Br)=C2)c(=O)n(-c2ccccc2)n1C	13	61*	.	69*	57*	24	.	.	PRMT1 confirm=49*
SMILES	SIAE inh	PRMT1 FP inh	GASC-1 inh	ABHD4 inh	HTRA1 inhibitor	HTRA1 inh conf	ABHD4 confirm	SIAE inh conf	others
CCCCCCCCCCCCCCCC(O)C[N+](C)(C)CCO (stereo not drawn)	1	-2	.	38*	+	66*	51*	.
CN(C)c1ccc(C=c2c3cc([N+](=O)[O-])ccc3n3c2cc(-c2ccccc2)[n+]3C)cc1	15	12	.	78*	92*	41*	28	.
CCN(CC)c1ccc(N=Cc2ccc(N(CC)CC)cc2O)cc1	6	24*	5	39*	65*	6	19	.
Cc1ccc(NC(=O)CS(=O)CC(=O)Nc2ccccc2-c2ccc(C)o2)cc1 (stereo not drawn)	33*	51*	-1	45*	57*	-9	-2	9
Cc1cc(C)c(S(=O)(=O)NCCn2c(C)cc3ccccc32)c(C)c1	24*	1	7	60*	66*	0	-22	-5
Cc1cc(N2CCN(CCO)CC2)n2nc(C)nc2n1	1	-4	.	0	.	.	.	.
COc1ccccc1NS(=O)(=O)c1ccc(O)c(C(=O)OCC(=O)Nc2ccccc2F)c1	5	-1	10	-1	-4	.	.	.
O=[N+]([O-])c1ccccc1N/N=C/c1c[nH]c2ccccc12	18*	1	-1	49*	78*	76*	89*	21*
O=C1CSC(=S)N1N=Cc1c(O)ccc2ccccc12	7	35*	.	45*	37*	41*	.	.	PRMT1 confirm=33*
CSc1nc(C)c(C(=O)Nc2ccccc2)c(-c2ccco2)c1C#N	-7	0	1	-8	-7	.	.	.
C=CCN1C(=O)[C@@H](CC(=O)NCCC(C)C)[C@]2(C(=O)OC)CCCCC=C12	3	-4	.	-3	.	.	.	.
O=C(CCl)N1c2ccccc2Oc2ccc3ccccc3c21	22*	60*	.	62*	80*	-20	-9	-2	PRMT1 confirm=40*
O=C(CSc1nnc(-c2cccs2)o1)Nc1cccc2ccccc12	-3	5	.	0	.	.	.	.
COC(=O)[C@]12C[C@H](CC(=O)NCc3cccs3)C(=O)N(CCc3ccc(OC)c(OC)c3)C1=C[C@H](COCc1ccccc1)O[C@@H]2C	-5	-4	.	3	.	.	.	.
COc1ccccc1NC(=S)NCCc1ccc(S(N)(=O)=O)cc1	2	-5	-2	2	-2	.	.	.
CNC(=S)N(Cc1ccco1)Cc1cc2cc(OC)ccc2[nH]c1=O	-1	4	2	-12	3	.	.	.
